Experimental data pooled from the literature.
pEC50: −log10 of the molar value.

Compound | target or system | test | system | conditions | quantity | value
COC(=O)c1cc(Sc2ccc(NC(=S)Nc3ccc(Cl)c(C(F)(F)F)c3)cc2)ccn1 | Staphylococcus aureus | microbial growth | NCTC8325 | 24 h | MIC | > 100 µM
O=C1NC(=S)N/C1=C\c1ccc(-c2ccc(N(c3ccccc3)c3ccccc3)cc2)cc1 | Staphylococcus aureus | microbial killing, broth dilution | ATCC25923 |  | MBC | > 1000 µg/mL
CC(C)Cc1nn(-c2nc3ccc(Br)cc3s2)c2c1C(=O)c1ccccc1-2 | Staphylococcus aureus | microbial growth, well diffusion | NCIM5021 | 500 µg/mL | inhibition zone | 14 mm
c1cc(Nc2nccc(NC3CCCCC3)n2)cc(N2CCOCC2)c1 | MV4-11 | cell growth or viability, ATP luminescence |  | 72 h | pEC50 | 6.43
CC(C)c1nn(-c2nc3ccc(Br)cc3s2)c2c1C(=O)c1ccccc1-2 | Staphylococcus aureus | microbial growth, well diffusion | NCIM5021 | 125 µg/mL | inhibition zone | 11 mm
COC(C)(C)CCC[C@](C)(O)[C@H]1CC[C@]2(C)[C@@H]1[C@H](O)C[C@@H]1[C@@]3(C)CC[C@H](O)C(C)(C)[C@@H]3CC[C@]12C | BEAS-2B | cell growth or viability |  | 25 µM, 24 h | inhibition | ~50%
Cc1[nH]c(/C=C2\C(=O)Nc3ccc(S(=O)(=O)N(C)c4cccc(Cl)c4)cc32)c(C)c1C(=O)N1CCN(C)CC1 | Staphylococcus aureus | microbial growth | NCTC8325 |  | MIC | > 30 µM
CC(C)Nc1ccnc(Nc2cccc(-c3ncco3)c2)n1 | MV4-11 | cell growth or viability, ATP luminescence |  | 72 h | pEC50 | 5.97
Cc1nn(-c2nc3ccc(Br)cc3s2)c2c1C(=O)c1ccccc1-2 | Staphylococcus aureus | microbial growth, well diffusion | NCIM5021 | 250 µg/mL | inhibition zone | 11 mm
c1ccc(-c2ccc(Nc3nccc(NC4CCCCC4)n3)cc2)nc1 | MV4-11 | cell growth or viability, ATP luminescence |  | 72 h | pEC50 | 7.39
Cc1ccc2nc(-n3nc(C(C)C)c4c3-c3ccccc3C4=O)sc2c1 | Staphylococcus aureus | microbial growth, well diffusion | NCIM5021 | 250 µg/mL | inhibition zone | 13 mm
O=C(Nc1ccc(C(=O)Nc2ccccc2)cc1)Nc1ccc(Cl)c(C(F)(F)F)c1 | Staphylococcus aureus | microbial growth | NCTC8325 | 24 h | MIC | > 100 µM
c1cncc(-c2cccc(Nc3nccc(NC4CCC4)n3)c2)c1 | MV4-11 | cell growth or viability, ATP luminescence |  | 72 h | pEC50 | < 4.77
COc1cc(N2CCC(N3CCN(C)CC3)CC2)ccc1Nc1ncc(Cl)c(Nc2ccccc2S(=O)(=O)C(C)C)n1 | Staphylococcus aureus | microbial growth | NCTC8325 |  | MIC | > 30 µM
CC(C)(C)Nc1ccnc(Nc2cccc(-c3cccnc3)c2)n1 | MV4-11 | cell growth or viability, ATP luminescence |  | 72 h | pEC50 | 7.60
CC[C@@H]1C(=O)N(C)c2cnc(Nc3ccc(C(=O)NC4CCN(C)CC4)cc3OC)nc2N1C1CCCC1 | Staphylococcus aureus | microbial growth | NCTC8325 |  | MIC | > 30 µM
COc1ccc2nc(-n3nc(C)c4c3-c3ccccc3C4=O)sc2c1 | Staphylococcus aureus | microbial growth, well diffusion | NCIM5021 | 500 µg/mL | inhibition zone | 12 mm
